Source: ChEMBL document CHEMBL1649382, “Synthesis and in vitro anticancer evaluation of some novel hexahydroquinoline derivatives having a benzenesulfonamide moiety” (Eur J Med Chem, 2011)
Converted amounts (≈) assume the structure as drawn.

Columns and labels:
[1] = Cytotoxicity against mouse EAC assessed as non-viable cells at 100 ug/ml after 2 hrs by trypan blue exclusion test; type: functional, Ehrlich
How it was run: (§1)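 Mouse EAC cells came from ascitic fluid by needle aspiration, at 2.5×10^6 per mL in RPMI-1640. Each tube held 0.8 mL medium (glutamine, fetal calf serum, streptomycin, penicillin), 0.1 mL compound dissolved in DMSO (stock 10–100 µg per mL) and 0.1 mL of cells, at 37 °C for 2 h. Trypan blue staining gave the percentage of non-viable cells, as the mean of three experiments ± SD.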

[2] = Cytotoxicity against mouse EAC assessed as non-viable cells at 50 ug/ml after 2 hrs by trypan blue exclusion test; type: functional, Ehrlich; how it was run: as §1
[3] = Cytotoxicity against mouse EAC assessed as non-viable cells at 10 ug/ml after 2 hrs by trypan blue exclusion test; type: functional, Ehrlich; how it was run: as §1
[4] = Cytotoxicity against mouse EAC assessed as non-viable cells after 2 hrs by trypan blue exclusion test; type: functional, cell-based; conditions: Ehrlich
How it was run: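 EAC cells were aspirated from the ascitic fluid of preinoculated mice and suspended in RPMI-1640 at 2.5×10^6 per mL. Each tube held 0.8 mL supplemented medium, 0.1 mL of a DMSO solution (100, 50, 25 or 10 µg per mL DMSO) and 0.1 mL of cells, incubated 2 h at 37 °C. Non-viable cells were counted by trypan blue. The survival-versus-concentration curve gave IC50, the concentration causing 50% mortality.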

[5] = Cytotoxicity against mouse EAC assessed as non-viable cells at 25 ug/ml after 2 hrs by trypan blue exclusion test; type: functional, Ehrlich; how it was run: as §1

SMILES | Activity [1] [%] | Activity [2] [%] | Activity [3] [%] | IC50 [4] [µg/mL] | Activity [5] [%]
Cc1nc2c(c(=S)[nH]1)C(c1ccc(Cl)cc1Cl)C1=C(CCCC1=O)N2c1ccc(S(N)(=O)=O)cc1 (stereo not given) | 60 | 40 | 30 | > 100 | 40
CC(=O)CC(=O)NC1=C(C#N)C(c2ccc(Cl)cc2Cl)C2=C(CCCC2=O)N1c1ccc(S(N)(=O)=O)cc1 (stereo not given) | 80 | 60 | 40 | 64 (≈ 112 µM) | 44
N#CC1=C(N)N(c2ccc(S(N)(=O)=O)cc2)C2=C(C(=O)CCC2)C1c1ccc(Cl)cc1Cl (stereo not given) | 95 | 65 | 40 | 25 (≈ 51.1 µM) | 50
Cc1ccc(-c2nc3c(c(=O)[nH]2)C(c2ccc(Cl)cc2Cl)C2=C(CCCC2=O)N3c2ccc(S(N)(=O)=O)cc2)cc1 (stereo not given) | 60 | 55 | 30 | 28 (≈ 46.1 µM) | 55
Cc1ccc(C(=O)NC2=C(C#N)C(c3ccc(Cl)cc3Cl)C3=C(CCCC3=O)N2c2ccc(S(N)(=O)=O)cc2)cc1 (stereo not given) | 40 | 40 | 20 | > 100 | 30
CCO/C=N/C1=C(C#N)C(c2ccc(Cl)cc2Cl)C2=C(CCCC2=O)N1c1ccc(S(N)(=O)=O)cc1 (stereo not given) | 40 | 35 | 30 | > 100 | 30
N#CC1=C(NC(=O)/C=C/c2ccccc2)N(c2ccc(S(N)(=O)=O)cc2)C2=C(C(=O)CCC2)C1c1ccc(Cl)cc1Cl (stereo not given) | 45 | 40 | 30 | > 100 | 30
CC(Cl)Cc1nc2c(c(=O)[nH]1)C(c1ccc(Cl)cc1Cl)C1=C(CCCC1=O)N2c1ccc(S(N)(=O)=O)cc1 (stereo not given) | 60 | 40 | 30 | > 100 | 40
CC(Cl)CC(=O)NC1=C(C#N)C(c2ccc(Cl)cc2Cl)C2=C(CCCC2=O)N1c1ccc(S(N)(=O)=O)cc1 (stereo not given) | 60 | 55 | 20 | 25 (≈ 42.1 µM) | 50
N#CC1=C(/N=C/c2ccc([N+](=O)[O-])cc2[N+](=O)[O-])N(c2ccc(S(N)(=O)=O)cc2)C2=C(C(=O)CCC2)C1c1ccc(Cl)cc1Cl (stereo not given) | 20 | 20 | 10 | > 100 | 20
N#CC1=C(NC(=O)c2ccc([N+](=O)[O-])cc2)N(c2ccc(S(N)(=O)=O)cc2)C2=C(C(=O)CCC2)C1c1ccc(Cl)cc1Cl (stereo not given) | 70 | 50 | 40 | 50 (≈ 78.3 µM) | 40
NS(=O)(=O)c1ccc(N2C3=C(C(=O)CCC3)C(c3ccc(Cl)cc3Cl)c3c2nc(-c2ccccc2)[nH]c3=O)cc1 (stereo not given) | 60 | 10 | 0 | > 100 | 0
NS(=O)(=O)c1ccc(N2C3=C(C(=O)CCC3)C(c3ccc(Cl)cc3Cl)c3c2nc(C2CC2)[nH]c3=O)cc1 (stereo not given) | 60 | 52 | 27 | 56 (≈ 100 µM) | 44
NS(=O)(=O)c1ccc(N2C3=C(C(=O)CCC3)C(c3ccc(Cl)cc3Cl)c3c2nc(CCl)[nH]c3=O)cc1 (stereo not given) | 40 | 35 | 30 | > 100 | 30
NC1=C(C(=O)O)C(c2ccc(Cl)cc2Cl)C2=C(CCCC2=O)N1c1ccc(S(N)(=O)=O)cc1 (stereo not given) | 60 | 10 | 0 | > 100 | 0
N#CC1=C(NC(=O)C2CC2)N(c2ccc(S(N)(=O)=O)cc2)C2=C(C(=O)CCC2)C1c1ccc(Cl)cc1Cl (stereo not given) | 60 | 40 | 20 | 75 (≈ 135 µM) | 40
CN(C)c1ccc(/C=C/C=N/C2=C(C#N)C(c3ccc(Cl)cc3Cl)C3=C(CCCC3=O)N2c2ccc(S(N)(=O)=O)cc2)cc1 (stereo not given) | 20 | 20 | 10 | > 100 | 20
COc1cccc2c1C(=O)c1c(O)c3c(c(O)c1C2=O)C[C@@](O)(C(=O)CO)C[C@@H]3O[C@H]1C[C@H](N)[C@H](O)[C@H](C)O1 [DOXORUBICIN] | 100 | 68 | 19 | 38 (≈ 69.9 µM) | 32
CN(C)c1ccc(/C=N/C2=C(C#N)C(c3ccc(Cl)cc3Cl)C3=C(CCCC3=O)N2c2ccc(S(N)(=O)=O)cc2)cc1 (stereo not given) | 40 | 30 | 10 | > 100 | 30
COc1cc(C(=O)NC2=C(C#N)C(c3ccc(Cl)cc3Cl)C3=C(CCCC3=O)N2c2ccc(S(N)(=O)=O)cc2)cc(OC)c1OC (stereo not given) | 95 | 95 | 0 | 60 (≈ 87.8 µM) | 20
NC(=O)C1=C(N)N(c2ccc(S(N)(=O)=O)cc2)C2=C(C(=O)CCC2)C1c1ccc(Cl)cc1Cl (stereo not given) | 45 | 40 | 30 | > 100 | 30
NS(=O)(=O)c1ccc(N2C3=C(C(=O)CCC3)C(c3ccc(Cl)cc3Cl)c3c2nc(-c2ccc(Br)cc2)[nH]c3=O)cc1 (stereo not given) | 100 | 60 | 20 | 25 (≈ 37.2 µM) | 50
N#CC1=C(NC(=O)c2ccccc2)N(c2ccc(S(N)(=O)=O)cc2)C2=C(C(=O)CCC2)C1c1ccc(Cl)cc1Cl (stereo not given) | 75 | 70 | 50 | 10 (≈ 16.8 µM) | 60
